The values below come from ChEMBL document CHEMBL4706538, “Novel pleuromutilin derivatives with substituted 6-methylpyrimidine: Design, synthesis and antibacterial evaluation” (2020).

Molecules are shown by their SMILES. ≈ marks a conversion by molar mass, not a printed value. Calls of active or inactive are those of the source. The rule behind the calls is not given here. Where only a bound is given, the exact number is not on record here.

The test system of assay [1] is Staphylococcus aureus. The experiment in a line: Antibacterial activity against Staphylococcus aureus ATCC 25923 measured after 18 to 24 hrs by microtiter dilution method. It is filed as functional. As to conditions: time 18-24 hrs. In short, it runs like this: (§1)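 Compounds were taken up in 25% DMSO at 64 μg/mL and serially diluted two-fold in water (11 dilutions). Log-phase bacteria grown in MHB were diluted to 10^5-10^6 CFU/mL and mixed 1:1 with the dilutions. Plates were incubated at 37 °C for 18-24 h. MIC was the lowest concentration giving no growth by OD492, averaged over three independent experiments.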

The test system of assay [2] is Staphylococcus epidermidis. The experiment in a line: Antibacterial activity against Staphylococcus epidermidis ATCC 51625 measured after 18 to 24 hrs by microtiter dilution method. It counts as functional. The note with it: time 18-24 hrs. A digest of the protocol:
as §1

In assay [3] the test system is Staphylococcus aureus. The experiment in a line: Antibacterial activity against Staphylococcus aureus BNCC 337371 measured after 18 to 24 hrs by microtiter dilution method. It is filed as functional. As to conditions: time 18-24 hrs. In short, it runs like this: as §1
For assay [4], the system named is Streptococcus dysgalactiae. The experiment in a line: Antibacterial activity against Streptococcus dysgalactiae measured after 18 to 24 hrs by microtiter dilution method. It is filed as functional. The note with it: time 18-24 hrs. In short, it runs like this:
as §1

In the next assay the test system is Streptococcus agalactiae. The experiment in a line: Antibacterial activity against Streptococcus agalactiae measured after 18 to 24 hrs by microtiter dilution method. It counts as functional. As to conditions: time 18-24 hrs. In short, it runs like this:
as §1

A further assay deals with Enterococcus faecalis. The experiment in a line: Antibacterial activity against Enterococcus faecalis measured after 18 to 24 hrs by microtiter dilution method. It counts as functional. As to conditions: time 18-24 hrs. A digest of the protocol:
as §1

Another assay has as its system Pasteurella multocida. The experiment in a line: Antibacterial activity against Pasteurella multocida CVCC 1659 measured after 18 to 24 hrs by microtiter dilution method. It is filed as functional. As to conditions: time 18-24 hrs. A digest of the protocol:
as §1

A further assay concerns Escherichia coli. The experiment in a line: Antibacterial activity against Escherichia coli CICC 10389 measured after 18 to 24 hrs by microtiter dilution method. It is filed as functional. As to conditions: time 18-24 hrs. A digest of the protocol:
as §1

For assay [5], the system named is Staphylococcus aureus. The experiment in a line: Bacteriostatic activity against Staphylococcus aureus BNCC 337371 assessed as reduction in bacterial load incubated for 2 to 24 hrs prior to 10 fold dilution followed by replating on MH agar plate and measured after 24 hrs by time-kill assay. It is filed as functional, organism-based. As to conditions: time 2-24 hrs. A digest of the protocol:
(§2)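 MRSA-337371 was grown in Mueller-Hinton broth at 37 °C for 6 h with shaking, then diluted to about 6×10^5 CFU/mL. It was exposed to 0.5, 1, 2 and 4× MIC. Samples taken at 0, 2, 4, 6, 8, 12 and 24 h were serially diluted 10-fold in 0.9% saline and plated on MH agar at 37 °C for 24 h. Colonies were counted as log10 CFU/mL, in triplicate.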

The subject of assay [6] is Staphylococcus aureus. The experiment in a line: Bacteriostatic activity against Staphylococcus aureus BNCC 337371 assessed as reduction in bacterial load at 2 to 4 times MIC incubated for 8 hrs prior to 10 fold dilution followed by replating on MH agar plate and measured after 24 hrs by time-kill assay relative to control. It is filed as functional. The note with it: time 32 hrs. A digest of the protocol: as §2

Assay [7] deals with Staphylococcus aureus. The experiment in a line: Antibacterial activity against Staphylococcus aureus BNCC 337371 infected in ip dosed Kunming mouse assessed as increase in mouse survival measured after 7 days. It counts as functional. The note with it: for ED50: BNCC 337371, ip, 168 h, time 7 day; for Activity: time 7.0 day. In short, it runs like this: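 Neutropenic 6-8 week Kunming mice (cyclophosphamide 150 mg/kg ip for four days, then 100 mg/kg one day before inoculation) were infected ip with 0.5 mL MRSA-337371 at 10^8 CFU/mL. About 1 h later they were dosed ip at 5, 8, 15, 25 or 40 mg/kg in DMSO:Tween-80:water 0.5:0.5:9 (10 per group). Mice were observed twice daily, survival was read at day 7, and ED50 was calculated by the Bliss method.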

Assay [8] relates to Staphylococcus aureus. The experiment in a line: Antibacterial activity against Staphylococcus aureus BNCC 337371 infected in Kunming mouse assessed as bacterial load in lung at 20 to 40 mg/kg, ip measured after 2 days by colony counting method (reference value: 4.8 log10CFU/ml). It counts as functional. As to conditions: dose 20-40 mg/kg; time 2 day. In short, it runs like this: (§3)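 Kunming mice (SPF, 6-8 weeks) were made neutropenic with ip cyclophosphamide, 150 mg/kg for four days and 100 mg/kg one day before infection. They were infected ip with 0.5 mL of MRSA-337371 at 10^8 CFU/mL. About 1 h later, compound was given ip in 0.5 mL vehicle (DMSO:Tween-80:water 0.5:0.5:9). After 2 d of treatment, lung, kidney and liver were weighed, homogenized in saline, diluted 10-fold, plated on MH agar at 37 °C for 24 h in triplicate, and expressed as CFU/g.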

In assay [9] the test system is Staphylococcus aureus. The experiment in a line: Antibacterial activity against Staphylococcus aureus BNCC 337371 infected in Kunming mouse assessed as reduction in bacterial load in liver at 20 to 40 mg/kg, ip measured after 2 days by colony counting method. It counts as functional, organism-based. As to conditions: dose 20-40 mg/kg, time 2.0 day. In short, it runs like this: as §3

The subject of assay [10] is Staphylococcus aureus. The experiment in a line: Antibacterial activity against Staphylococcus aureus BNCC 337371 infected in Kunming mouse assessed as reduction in infiltration of neutrophils cells at 20 to 40 mg/kg, ip measured after 2 days by H and E staining based light microscopic analysis. It counts as functional, organism-based. The note with it: dose 20-40 mg/kg, time 2.0 day. In short, it runs like this:
(§4)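 In neutropenic Kunming mice infected ip with MRSA-337371 and treated ip, lungs were taken after 2 d of treatment. They were fixed in 10% buffered formalin, embedded in paraffin, cut into 4 μm sections, stained with H&E and examined by light microscopy against normal and untreated infected groups.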

Assay [11] concerns Staphylococcus aureus. The experiment in a line: Antibacterial activity against Staphylococcus aureus BNCC 337371 infected in Kunming mouse assessed as reduction in local congestion in lung at 20 to 40 mg/kg, ip measured after 2 days by H and E staining based light microscopic analysis. As to conditions: dose 20-40 mg/kg, time 2.0 day. It is filed as functional, organism-based. In short, it runs like this:
as §4

The subject of assay [12] is Staphylococcus aureus. The experiment in a line: Antibacterial activity against Staphylococcus aureus BNCC 337371 infected in Kunming mouse assessed as reduction in bacterial load in lung at 20 to 40 mg/kg, ip measured after 2 days by colony counting method. It is filed as functional, organism-based. The note with it: dose 20-40 mg/kg, time 2.0 day. A digest of the protocol:
as §3

For assay [13], the system named is Staphylococcus aureus. The experiment in a line: Antibacterial activity against Staphylococcus aureus BNCC 337371 infected in Kunming mouse assessed as reduction in bacterial load in kidney at 20 to 40 mg/kg, ip measured after 2 days by colony counting method. It counts as functional, organism-based. The note with it: dose 20-40 mg/kg, time 2.0 day. In short, it runs like this:
as §3

Assay [14] concerns Staphylococcus aureus. The experiment in a line: Antibacterial activity against Staphylococcus aureus BNCC 337371 infected in Kunming mouse assessed as reduction in lung tissue damage at 20 to 40 mg/kg, ip measured after 2 days by H and E staining based light microscopic analysis. It is filed as functional, organism-based. As to conditions: dose 20-40 mg/kg, time 2.0 day. A digest of the protocol:
as §4

Assay [15] relates to Staphylococcus aureus. The experiment in a line: Antibacterial activity against Staphylococcus aureus BNCC 337371 infected in Kunming mouse assessed as reduction in inflammatory cell infiltration in pulmonary interstitium at 40 mg/kg, ip measured after 2 days by H and E staining based light microscopic analysis. The note with it: time 2.0 day. It is filed as functional, organism-based. A digest of the protocol:
as §4

Assay [16] deals with Staphylococcus aureus. The experiment in a line: Antibacterial activity against Staphylococcus aureus BNCC 337371 infected in Kunming mouse assessed as thickening of alveolar septum and wall at 20 mg/kg, ip measured after 2 days by H and E staining based light microscopic analysis. It counts as functional, organism-based. As to conditions: time 2.0 day. A digest of the protocol:
as §4

As usually defined, the MIC is the lowest concentration found to suppress growth. Higher therefore signals weaker potency. For orientation: ED50 means the dose that gives a 50% effect, or the effect in half of the subjects. Regarding `C=C[C@]1(C)C[C@@H](OC(=O)CSCCN(CC)CC)[C@]2(C)[C@H](C)CC[C@]3(CCC(=O)[C@H]32)[C@@H](C)[C@@H]1O` [TIAMULIN], the MIC was determined as 0.82 µM (≈ 0.405 µg/mL) against Staphylococcus aureus [1]; 0.82 µM (≈ 0.405 µg/mL) in [2]; 0.82 µM (≈ 0.405 µg/mL) against Staphylococcus aureus [3]; 0.2 µM (≈ 0.0988 µg/mL) in assay [4]; 0.2 µM (≈ 0.0988 µg/mL) against Streptococcus agalactiae; 52.5 µM (≈ 25.9 µg/mL) against Enterococcus faecalis. For the same molecule, the minimal inhibitory concentration (MIC) was 3.28 µM (≈ 1.62 µg/mL) with Pasteurella multocida and 52.5 µM (≈ 25.9 µg/mL) against Escherichia coli. The Activity result with Staphylococcus aureus [5] is “Dose-dependent effect”; in the assay with Staphylococcus aureus [7], “Dose-dependent effect”; in the assay on Staphylococcus aureus [8], 1.1 log10CFU/ml. Further, in the assay on Staphylococcus aureus [6], the “fold change (FC)” value is on record as 1. In the assay with Staphylococcus aureus [7], the ED50 is 25.9 mg/kg. Moreover, the outcome with Staphylococcus aureus [9] was inactive. In addition, the result with Staphylococcus aureus [10] and in the assay on Staphylococcus aureus [11] was Active.
For `C=C[C@]1(C)C[C@@H](OC(=O)CSc2nc(C)cc(N3CCOCC3)n2)[C@@]2(C)[C@H](C)CC[C@]3(CCC(=O)[C@H]32)[C@@H](C)[C@@H]1O`, the MIC in the assay on Staphylococcus aureus [1] came to 0.11 µM (≈ 0.0629 µg/mL); in assay [2] it was 0.11 µM (≈ 0.0629 µg/mL); against Staphylococcus aureus [3] it was 0.11 µM (≈ 0.0629 µg/mL); in [4], 0.05 µM (≈ 0.0286 µg/mL); against Streptococcus agalactiae, 0.05 µM (≈ 0.0286 µg/mL); against Enterococcus faecalis, 14 µM (≈ 8 µg/mL). The MIC is 14 µM (≈ 8 µg/mL) in the assay with Pasteurella multocida and more than 56 µM in the assay with Escherichia coli. For the same molecule, the Activity entry with Staphylococcus aureus [5] is “Dose-dependent effect”. For the same molecule, the “fold change (FC)” value in the assay with Staphylococcus aureus [6] is recorded as “>=2”.
As for `C=C[C@]1(C)C[C@@H](OC(=O)CSc2nc(C)cc(N3CCCC3)n2)[C@@]2(C)[C@H](C)CC[C@]3(CCC(=O)[C@H]32)[C@@H](C)[C@@H]1O`, the MIC against Staphylococcus aureus [1] came to 0.06 µM (≈ 0.0333 µg/mL); in assay [2], 0.11 µM (≈ 0.0611 µg/mL); in the assay with Staphylococcus aureus [3] it was 0.06 µM (≈ 0.0333 µg/mL); in assay [4], 0.06 µM (≈ 0.0333 µg/mL); in the assay on Streptococcus agalactiae it was 0.06 µM (≈ 0.0333 µg/mL); in the assay on Enterococcus faecalis, 14.4 µM (≈ 8.01 µg/mL). Besides, the MIC in the assay with Pasteurella multocida is 14.4 µM (≈ 8.01 µg/mL); against Escherichia coli it was more than 57.6 µM. Besides, the Activity entry in the assay on Staphylococcus aureus [5] and with Staphylococcus aureus [7] was “Dose-dependent effect” throughout. In addition, the “fold change (FC)” value with Staphylococcus aureus [6] is on record as “>=2”. For the same molecule, the median effective dose (ED50) in the assay with Staphylococcus aureus [7] came to 18 mg/kg. Also, the outcome with Staphylococcus aureus [12], in the assay on Staphylococcus aureus [13], in the assay with Staphylococcus aureus [14], in the assay with Staphylococcus aureus [15] and with Staphylococcus aureus [16] was Active. Besides, the outcome with Staphylococcus aureus [9] was inactive.
